The list is not random: actives were taken first. Their share in the collection is about 2.9%.
Kir21 inh – inhibitors of mouse Kir2.1 inward-rectifier potassium channel. Inward rectifier potassium channel 2 (Mus musculus), P35561. HEK293-Kir2.1, FluxOR thallium flux fluorescence; stronger effect = lower value. B-score at 10 µM. actives 0.85% (n = 310,000);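 active = fluorescence ratio B-score at or below minus 3 SD of library scores, with starting-brightness B-score within 2 SD, cut at about -4.2 in these data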;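 note: channel flux triggered by added potassium and thallium sulfate stimulus; B-score of peak minus minimum fluorescence over baseline after thallium stimulus; more negative B-score means stronger Kir2.1 block with less thallium influx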
TRPC4 agonist – activators of mouse TRPC4 channel, primary screen, Fluo4 calcium, HEK293 TRPC4beta/mu-opioid cells. Short transient receptor potential channel 4 (Mus musculus), Q9QUQ5. Fluo4 calcium fluorescence; stronger effect = higher value. B-score at 10 µM. actives 0.49% (n = 310,000). AID 2237, 2010;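 active = B-score above 5 SD of library B-scores, and initial fluorescence ratio not above library mean plus 5 SD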;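 note: positive B-score marks a calcium rise read as TRPC4 activation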
Target sequence (Q9QUQ5 whole entry, looked up): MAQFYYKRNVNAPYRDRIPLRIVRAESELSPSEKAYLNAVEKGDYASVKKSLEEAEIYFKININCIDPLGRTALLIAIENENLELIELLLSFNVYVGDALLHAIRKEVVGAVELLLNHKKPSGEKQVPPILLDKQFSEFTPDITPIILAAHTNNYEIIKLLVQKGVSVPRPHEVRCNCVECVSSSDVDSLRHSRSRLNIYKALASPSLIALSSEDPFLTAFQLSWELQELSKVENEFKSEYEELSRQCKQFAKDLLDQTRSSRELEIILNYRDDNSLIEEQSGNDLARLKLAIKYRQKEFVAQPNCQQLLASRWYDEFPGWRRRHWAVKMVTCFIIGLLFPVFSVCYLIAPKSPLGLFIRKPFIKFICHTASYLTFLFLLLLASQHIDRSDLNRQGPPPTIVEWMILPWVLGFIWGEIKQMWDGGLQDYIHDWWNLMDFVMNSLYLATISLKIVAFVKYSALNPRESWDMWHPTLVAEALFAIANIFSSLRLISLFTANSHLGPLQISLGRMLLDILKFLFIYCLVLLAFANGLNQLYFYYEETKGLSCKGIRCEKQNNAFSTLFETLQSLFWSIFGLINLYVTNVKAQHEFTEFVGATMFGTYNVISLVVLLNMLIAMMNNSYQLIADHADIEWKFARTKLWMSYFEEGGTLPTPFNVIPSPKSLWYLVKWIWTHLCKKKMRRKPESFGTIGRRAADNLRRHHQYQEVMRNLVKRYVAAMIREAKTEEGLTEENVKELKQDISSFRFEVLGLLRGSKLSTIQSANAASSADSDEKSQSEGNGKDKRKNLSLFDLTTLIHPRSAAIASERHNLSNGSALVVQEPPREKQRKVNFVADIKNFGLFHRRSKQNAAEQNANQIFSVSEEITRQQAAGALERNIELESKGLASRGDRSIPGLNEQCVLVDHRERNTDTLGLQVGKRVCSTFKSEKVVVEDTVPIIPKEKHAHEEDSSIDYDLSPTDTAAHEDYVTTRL
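Assay system – TRPC4beta and mu-opioid receptor HEK293 stable cells · Measured by – Fluo4 fluorescence, kinetic · Schedule – dye loading 45 min room temperature, 110 s kinetic read · Read-out – B-scored integrated calcium fluorescence ratio · Controls – buffer and maximal DAMGO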
TRPC4 block – inhibitors of mouse TRPC4 channel, primary screen, Fluo4 calcium, HEK293 TRPC4beta/mu-opioid cells; DAMGO-evoked Fluo4 calcium flux; stronger effect = lower value; Short transient receptor potential channel 4 (Mus musculus), Q9QUQ5; B-score at 10 µM; actives 0.39% (n = 300,000);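 active = B-score over 3 SD under the library average, no early fluorescence shift, positive overall ratio signal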
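Material: HEK293 cells with stable TRPC4beta plus mu-opioid receptor expression; probe or stimulus: DAMGO in two steps, submaximal then maximal; technique: Fluo4 calcium fluorescence by kinetic imaging, 5 s 1 Hz baseline; measure: integrated fluorescence ratio relative to baseline, converted to per-well B score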
TRPC6 inhibitor – mouse TRPC6 channel inhibitors, primary screen, cell-based, HEK293, membrane potential dye; Short transient receptor potential channel 6 (Mus musculus), Q61143; ACh-evoked depolarization; stronger effect = lower value; B-score at 10 µM; actives 1.1% (n = 310,000);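 active = B-score under library mean minus 3 SD, initial fluorescence not abnormally high, positive integrated signal ratio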;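 note: B-score derived from integrated fluorescence ratio over the kinetic read; more negative B-score means stronger inhibition of depolarization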
TRPC4 PAM – positive allosteric modulators of TRPC4, primary screen, cell-based, mouse TRPC4beta, HEK293 mu-opioid, Fluo-4 calcium | Short transient receptor potential channel 4 (Mus musculus), Q9QUQ5 | DAMGO EC20, Fluo-4 Ca2+ flux; stronger effect = higher value | B-score at 10 µM | actives 0.42% (n = 310,000) | AID 2227, 2009;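 active = B-score of calcium response area above 5 SD of library B-scores, with initial fluorescence ratio within 5 SD of library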;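 note: B-score of integrated fluorescence ratio over time as area under calcium response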
TRPC6 act – mouse TRPC6 channel activators, primary screen, cell-based, HEK293, membrane potential dye; Short transient receptor potential channel 6 (Mus musculus), Q61143; HEK293-TRPC6 membrane potential dye fluorescence; stronger effect = higher value; B-score at 10 µM; actives 0.13% (n = 310,000); AID 2550, 2010;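 active = B-score of the integrated fluorescence ratio above library mean plus 3 SD, and starting fluorescence ratio within library mean plus 5 SD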;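 note: higher score means more depolarization so channel activation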
TRPC4 sel inh 2 – second check of whether TRPC6 inhibitors also affect mouse TRPC4 | shares compounds with TRPC6 inhibitor | HEK293 TRPC4/MOR, membrane potential dye fluorescence; channel activated by saturating DAMGO dose | inhibition, % at 10 µM | actives 42% (n = 920);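 active = compounds whose fluorescence signal differed from control wells by over 3 SD, either direction, in both duplicate plates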
TRPC4 spec – mouse TRPC4 modulation by TRPC6 hits, confirmation, selectivity assay for TRPC6 inhibitor project, cell-based, HEK293 TRPC4/mu-opioid, membrane potential dye | shares compounds with TRPC6 inhibitor | membrane potential fluorescence | activity change, negative = inhibition, % at 10 µM | actives 61% (n = 920) | AID 2777, 2010;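 active = rise or fall in signal beyond 3 SD of buffer-only wells in both replicate plates, either sign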;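 note: integrated kinetic ratio of fluorescence range over baseline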
HEK293 MPD ctr 2-1 – nonspecific membrane potential effects, parental HEK293, confirmation, counter-screen for TRPC6 inhibitor project, cell-based, second counter screen. shares compounds with TRPC6 inhibitor. parental HEK293 membrane potential dye fluorescence; maximal acetylcholine challenge after compound addition. signal change vs control, % at 10 µM. actives 31% (n = 920);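 active = membrane potential signal moving either way by over 3 SD of the maximum-effect control, in both duplicate plates, meaning non-specific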
HEK293 MPD ctr-1 – membrane potential modulation in parental HEK293, confirmation, counter-screen for TRPC6 inhibitor project, cell-based; shares compounds with TRPC6 inhibitor; parental HEK293 membrane potential dye fluorescence; membrane potential signal change, % at 10 µM; actives 60% (n = 920);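 active = membrane potential signal shifting up or down by more than 3 SD of buffer-only wells, on both duplicate plates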
HEK293 MPD ctr-2 – parental HEK293 membrane potential modulation, confirmation, counter-screen for TRPC6 modulator project, cell-based; shares compounds with TRPC6 inhibitor; membrane potential dye fluorescence; membrane potential signal change, % at 10 µM; actives 51% (n = 2,400);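 active = membrane potential signal moves up or down beyond 5 SD from buffer-only wells, on both duplicate plates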
HEK293 MPD ctr 2-2 – second check of TRPC6 modulator effects in parental HEK293 cells; shares compounds with TRPC6 inhibitor; membrane potential dye fluorescence; after compound, maximal acetylcholine stimulation; inhibition, % at 10 µM; actives 14% (n = 2,400); AID 488926;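 active = membrane potential signal drops by more than 5 SD from the mean control signal, in both duplicate plates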;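 note: plate controls were acetylcholine ECmax control wells for no effect and buffer only wells for full effect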
TRPC4/MOR mod – TRPC4 modulation by TRPC6 hit compounds, confirmation, selectivity assay for TRPC6 modulator project, cell-based, HEK293 TRPC4/mu-opioid, membrane potential dye, mouse; percent change from control (negative = decrease, positive = increase), % at 10 µM; membrane potential fluorescence; AID 488927, 2010; shares compounds with TRPC6 inhibitor; actives 69% (n = 2,400);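 active = membrane potential signal moved up or down beyond 5 SD of buffer control wells, in both duplicate plates, actives on both sides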;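 note: plate controls were assay buffer wells for no effect and DAMGO maximal-effect wells for full effect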
TRPC4 ctr inh 2 – mouse TRPC4 off-target activity of TRPC6 modulators, second screen; shares compounds with TRPC6 inhibitor; HEK293 TRPC4/mu-opioid, membrane potential dye fluorescence; stimulated with maximal-effect DAMGO; inhibition, % at 10 µM; actives 55% (n = 2,400); AID 488928;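 active = drop in membrane potential signal beyond 5 SD of the control wells in both duplicate plates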;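 note: TRPC4 counter screen for TRPC6 hits run under conditions tuned for TRPC6 not TRPC4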
TRPC6 block conf – mouse TRPC6 channel inhibitors, confirmation, HEK293 cells, membrane potential dye, duplicate; shares compounds with TRPC6 inhibitor; ACh-evoked depolarization; inhibition, % at 10 µM; actives 43% (n = 3,300); AID 488960, 2010;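 active = fluorescence ratio falls more than 5 SD below the full-stimulation control mean, in both duplicate runs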;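 note: integrated fluorescence ratio of peak minus minimum over baseline after agonist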
TRPC6 act confirm – mouse TRPC6 channel activators, confirmation, HEK293 cells, membrane potential dye, duplicate | HEK293-TRPC6 membrane potential dye fluorescence, FDSS | AID 488961, 2010 | activation, % at 10 µM | shares compounds with TRPC6 inhibitor | actives 11% (n = 2,800);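 active = ratio signal rise beyond 5 SD above unstimulated control wells' mean, seen in both duplicate runs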;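 note: plate controls were buffer EC0 wells for no effect and acetylcholine ECmax response for full effect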
Numbers without * were called inactive; i = inactive; . = no result given.

SMILES	Kir21 inh	TRPC4 agonist	TRPC4 block	TRPC6 inhibitor	TRPC4 PAM	TRPC6 act	HEK293 MPD ctr-2	HEK293 MPD ctr 2-2	TRPC4/MOR mod	TRPC4 ctr inh 2	TRPC6 block conf	TRPC6 act confirm	others
CCOC(=O)c1c(CN2CCOCC2)n(-c2ccccc2)c2cc(Br)c(O)c(CN(C)C)c12	-0.32	i	i	i	i	i	.	.	.	.	.	.
Brc1cc2c(cc1CN1CCc3ccccc3C1)OCO2	0.46	i	i	-7.3*	i	i	.	.	.	.	i	i	TRPC4 sel inh 2=i;TRPC4 spec=i;HEK293 MPD ctr 2-1=i;HEK293 MPD ctr-1=i
CCN(CC)CCNC(C(=O)Nc1cccc(C(C)=O)c1)c1ccccc1 (stereo not drawn)	-0.69	i	i	-6.8*	i	i	i	i	i	i	i	i
Clc1ccc2c(c1)C(N1CCNCC1)=Nc1ccccc1O2	-2.6	i	i	-5.1*	i	i	i	i	8.0%*	48%*	i	i
O=C(Cc1ccc(NC2=NC3CS(=O)(=O)CC3S2)cc1)NCc1ccc(Cl)cc1 (stereo not drawn)	-1.1	i	i	i	i	i	.	.	.	.	.	.
Cc1ccc(S(=O)(=O)Nc2ccc(NC(=O)CN3CCCCC3)cc2)cc1	-0.48	i	i	-6.8*	i	13*	i	i	8.5%*	i	83%*	118%*
O=C(NC1CCN(Cc2ccccc2)CC1)c1ccccc1Cl	0.85	i	i	i	i	i	.	.	.	.	.	.
CC(NCCOCCOc1ccccc1)c1ccccc1 (stereo not drawn)	0.86	i	i	i	i	i	.	.	.	.	.	.
COc1ccc(-c2csc(N(CCCN(C)C)C(=O)c3ccccc3Cl)n2)cc1	-2.4	i	i	-7.9*	i	i	.	.	.	.	59%*	i	TRPC4 sel inh 2=37%*;TRPC4 spec=i;HEK293 MPD ctr 2-1=i;HEK293 MPD ctr-1=i
OCC1(Cc2cccc(Cl)c2)CCCN(Cc2ccc(F)c(F)c2)C1 (stereo not drawn)	-0.82	i	i	i	i	i	.	.	.	.	.	.
O=C(Nc1cc2c3c(c1)C1CCCC1CN3CC1CCCC21)c1ccccc1 (stereo not drawn)	1.2	i	i	-5.9*	i	i	-70%*	i	-16%*	i	i	i
CCOC(=O)c1cnc2ccc(OC)cc2c1Nc1ccc2c(c1)OCCO2	0.83	i	i	-7.5*	i	i	.	.	.	.	i	i	TRPC4 sel inh 2=i;TRPC4 spec=-14%*;HEK293 MPD ctr 2-1=i;HEK293 MPD ctr-1=-292%*
Cc1cc(C)c(S(=O)(=O)Nc2ccc(Cl)cn2)c(C)c1	-1.6	i	i	i	i	i	.	.	.	.	.	.
COc1ccc(-c2cn3cc(C)ccc3n2)cc1OC	1.6	i	i	-7.6*	i	i	.	.	.	.	i	i	TRPC4 sel inh 2=i;TRPC4 spec=-9.8%*;HEK293 MPD ctr 2-1=-28%*;HEK293 MPD ctr-1=i
O=C(c1ccc(S(=O)(=O)N2CCc3ccccc3C2)cc1)N1CCCCC1	2.2	i	i	i	i	i	.	.	.	.	.	.
Nc1nc2ccccc2nc1N1CCCC1	-1	i	.	i	i	i	.	.	.	.	.	.
COc1ccc(-c2c(C(F)(F)F)nn(C)c2NC(=O)CSCC(=O)O)cc1	0.88	i	i	i	i	i	.	.	.	.	.	.
COCCNS(=O)(=O)c1ccc(Cl)c(C(=O)NC2CCN(Cc3ccccc3)CC2)c1	-1.5	i	i	i	i	i	.	.	.	.	.	.
Cn1cc(CN(CCCN2CCOCC2)C(=S)Nc2cccc(Cl)c2)c2ccccc21	-1.2	i	i	-6.8*	i	i	.	.	.	.	i	i	TRPC4 sel inh 2=i;TRPC4 spec=i;HEK293 MPD ctr 2-1=258%*;HEK293 MPD ctr-1=i
CN(CC(=O)Nc1cccc(F)c1)C(=O)c1cc(S(=O)(=O)N(C)C)ccc1N1CCCC1	0.78	i	i	i	i	i	.	.	.	.	.	.
CN(C)C(=O)c1c([N+](=O)[O-])c(C(C)(C)C)nn1C	-0.97	i	i	-6.2*	i	i	i	i	i	i	i	i
